From ChEMBL document CHEMBL4177671, “Selenium-containing analogues of WC-9 are extremely potent inhibitors of Trypanosoma cruzi proliferation” (Bioorg Med Chem, 2017) come the findings set out here.

A short description of data set [1]: Selectivity index, ratio of ED50 for African green monkey Vero cells to ED50 for Trypanosoma cruzi. The class given is toxicity. To be noted: Vero cells versus Trypanosoma cruzi, read-out: Ratio ED50. Summed up:
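Calculated as ED50 for Vero cytotoxicity divided by ED50 for the parasite.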

In the next data set the test system is Trypanosoma cruzi. In words: Antitrypanosomal activity against tdTomato red labeled trypomastigote stage of Trypanosoma cruzi infected in gamma-irradiated African green monkey Vero cells after 3 days by fluorescence assay. The settings on record: light or radiation study, 72 h, read-out: ED50 (the source's name). The class given is functional. The method in brief: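 Vero cells, gamma-irradiated at 2,000 Rads, were seeded at 3.4×10^4 per well in RPMI with 10% FBS and incubated overnight at 35 °C, 7% CO2. They were infected with 3.4×10^5 CL-strain tdTomato trypomastigotes per well for 5 h, then washed. Serial dilutions of 1.56–25 μM were run in quadruplicate, with benznidazole at 0.39–6.25 μM. Fluorescence was read at day 3. ED50 was obtained by non-linear regression.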

The nature of data set [2]: Cytotoxicity against African green monkey Vero cells after 3 to 4 days by Alamar Blue dye-based spectrophotometric method. The class given is cell-based. The settings on record: chlorocebus sabaeus, read-out: ED50 (the source's name). Summed up:
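Vero cell cytotoxicity was measured by Alamar Blue assay following a previously described method.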
On the technique in general: Resazurin is reduced to fluorescent resorufin, in cell work by metabolically active cells.

The next data set deals with Toxoplasma gondii. In words: Antiparasitic activity against tachyzoite stage of Toxoplasma gondii expressing red fluorescent protein infected in gamma-irradiated African green monkey Vero cells by fluorescence assay. The settings on record: light or radiation study, read-out: ED50 (the source's name). The class given is functional. The method in brief:
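Tachyzoites expressing red fluorescent protein, assayed per an earlier method with published modifications. Plates were read with lids on, bottom read, excitation 544 nm and emission 590 nm. Values are the mean of one experiment carried out in triplicate.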

The structures appear in SMILES notation.

Regarding `N#C[Se]CCOc1cccc(Oc2ccccc2F)c1`, the selectivity ratio in data set [1] turned out to be 1110. Further, in the data set on Trypanosoma cruzi, the EC50 amounted to 0.126 µM. Further, the CC50 in data set [2] came to 140 µM.

Consider `N#C[Se]CCOc1ccc(Cl)cc1Cl`, for which the selectivity ratio in data set [1] is more than 45.3. Further, the EC50 in the data set with Trypanosoma cruzi was found to be 1.38 µM. The CC50 in data set [2] is more than 62.5 µM.

As to `N#C[Se]CC1Cc2ccc(Oc3ccccc3)cc2O1` (racemic), the selectivity ratio in data set [1] is more than 1040. In addition, the EC50 with Trypanosoma cruzi stood at 0.12 µM. The CC50 in data set [2] was more than 125 µM.

In the case of `N#COCCOc1ccc(Oc2ccccc2)cc1`, in the data set on Trypanosoma cruzi, the EC50 is more than 10 µM.

On to `N#CSCC1Cc2cc(Oc3ccccc3)ccc2O1` (stereo not drawn), for which the selectivity ratio in data set [1] was more than 10.4. The figures for the EC50 in the data set on Trypanosoma cruzi and in the data set on Toxoplasma gondii were 5.99 µM and more than 10 µM, respectively. In data set [2], the CC50 is more than 62.5 µM.

In the case of `O=P(O)(O)C(CNCCOc1ccccc1)P(=O)(O)O`, the EC50 with Trypanosoma cruzi was 5.69 µM.

In the case of `N#C[Se]CC1Cc2c(Oc3ccccc3)cccc2O1` (racemic), in data set [1], the selectivity ratio was more than 307. For the same compound, the EC50 in the data set on Trypanosoma cruzi was determined as 0.407 µM. Further, the CC50 in data set [2] is more than 125 µM.

Consider `N#C[Se]CCOc1ccc(Oc2ccccc2)cc1`, for which the selectivity ratio in data set [1] is more than 917. Moreover, the results for the EC50 with Trypanosoma cruzi and in the data set on Toxoplasma gondii were 0.109 µM and 3.7 µM, respectively. The CC50 in data set [2] was more than 100 µM.

Regarding `N#C[Se]CCOc1cccc(Oc2cccc(F)c2)c1`, the selectivity ratio in data set [1] was more than 833. Further, the EC50 with Trypanosoma cruzi is 0.075 µM. Further, the CC50 in data set [2] was more than 62.5 µM.

As for `CCOP(=O)(OCC)C(CNCCOc1ccccc1)P(=O)(OCC)OCC`, the EC50 with Trypanosoma cruzi turned out to be 5.38 µM.

As for `N#C[Se]CC1Cc2cc(Oc3ccccc3)ccc2O1` (racemic), the selectivity ratio in data set [1] is more than 1500. Besides, in the data set on Trypanosoma cruzi, the EC50 was determined as 0.083 µM. Besides, the CC50 in data set [2] was more than 125 µM.

With `N#CSCCOc1ccc(Oc2ccccc2)cc1`, the EC50 stood at 5 µM in the data set with Trypanosoma cruzi and 4.8 µM in the data set on Toxoplasma gondii. Besides, the CC50 in data set [2] worked out at 82.6 µM.

Regarding `O=C(Cn1ccnc1[N+](=O)[O-])NCc1ccccc1` [BENZNIDAZOLE], the EC50 with Trypanosoma cruzi is 1.5 µM.

Regarding `N#CSCCOc1ccc(Sc2ccccc2)cc1`, the selectivity ratio in data set [1] was more than 10.9. For the same compound, the EC50 amounted to 5.73 µM in the data set on Trypanosoma cruzi and 4.58 µM in the data set with Toxoplasma gondii. Moreover, the CC50 in data set [2] was more than 62.5 µM.

On to `N#CSCc1cc2cc(Oc3ccccc3)ccc2o1`, for which, in the data set on Trypanosoma cruzi, the EC50 was determined as 5.19 µM.

As to `N#C[Se]CCOc1cccc(Oc2ccccc2)c1`, the selectivity ratio in data set [1] was more than 1760. Besides, the values for the EC50 with Trypanosoma cruzi and in the data set with Toxoplasma gondii were 0.085 µM and 2.87 µM, respectively. The CC50 in data set [2] is more than 150 µM.

In the case of `N#C[Se]CCOc1cccc(I)c1`, the selectivity ratio in data set [1] is more than 11.5. Besides, the EC50 in the data set with Trypanosoma cruzi was found to be 5.44 µM. The CC50 in data set [2] was more than 62.5 µM.

`N#C[Se]CCOc1cccc(Oc2ccc(F)cc2)c1`: in data set [1], the selectivity ratio was more than 1260. The EC50 with Trypanosoma cruzi worked out at 0.099 µM. For the same compound, the CC50 in data set [2] was more than 125 µM.

Consider `N#C[Se]CCOc1ccc(Oc2ccc(F)cc2)cc1`, for which the EC50 in the data set on Trypanosoma cruzi was 0.271 µM. For the same compound, in data set [2], the CC50 worked out at 122 µM.

As to `N#CSCCOc1cccc(Sc2ccccc2)c1`, the EC50 was more than 10 µM with Trypanosoma cruzi and 3.58 µM in the data set on Toxoplasma gondii. Besides, the CC50 in data set [2] is more than 50 µM.

For `N#C[Se]CCOc1ccc(I)cc1`, in the data set with Trypanosoma cruzi, the EC50 was more than 10 µM. Besides, the CC50 in data set [2] is more than 50 µM.

Consider `O=[N+]([O-])c1ccc(Oc2cccc(Br)c2)cc1`, for which, in the data set on Trypanosoma cruzi, the EC50 was more than 100 µM.

Turning to `N#C[Se]CCOc1ccc(Oc2cccc(F)c2)cc1`, the selectivity ratio in data set [1] was 1800. For the same compound, the EC50 in the data set with Trypanosoma cruzi worked out at 0.085 µM. In data set [2], the CC50 worked out at 153 µM.

As for `N#C[Se]CCOc1cccc(Oc2ccc(Cl)cc2)c1`, in data set [1], the selectivity ratio is more than 1100. The EC50 in the data set on Trypanosoma cruzi was determined as 0.114 µM. Moreover, the CC50 in data set [2] was more than 125 µM.

Take `NC(=O)OCCOc1ccc(Oc2ccccc2)cc1`: in the data set on Trypanosoma cruzi, the EC50 was more than 10 µM.
